Values after ≈ are worked out from the molar mass of the structure shown.
test system: Escherichia coli; experiment: Antibacterial activity against Escherichia coli ATCC 35210 at […] degC measured after 72 hr by microdilution method; format: functional; settings: ATCC 35210, 72 h
Summary of the method: (§1)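 Bactericidal endpoint: after the 24 h broth microdilution (1.0×10⁴ CFU per well, LB broth, […] °C), wells were serially subcultured into plates of fresh broth and incubated a further 72 h. MBC was the lowest concentration with no visible growth, taken as 99.5% killing of the original inoculum.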

Row | SMILES | MBC [µM]
1 | COc1cc(Cc2nnc(Nc3ccc(Cl)cc3)s2)c(S(=O)(=O)N2CCCC2)cc1OC | 40.4 (≈ 20 µg/mL)

test system: Micrococcus flavus; experiment: Antibacterial activity against Micrococcus flavus ATCC 10240 at […] degC measured after 24 hr by microdilution method; format: functional; settings: ATCC 10240, 24 h
Summary of the method: (§2)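 Bacteria suspended in sterile saline at 1.0×10⁵ CFU/ml and added at 1.0×10⁴ CFU per well to LB broth with compound (1 mg/ml) in 96-well plates. Incubated 24 h at […] °C. MIC was the lowest concentration without visible growth under a binocular microscope. OD 655 nm was read against a blank and a positive control.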

Row | MIC [µM] | SMILES
2 | 20.2 (≈ 10 µg/mL) | COc1cc(Cc2nnc(Nc3ccc(Cl)cc3)s2)c(S(=O)(=O)N2CCCC2)cc1OC

test system: Bacillus cereus; experiment: Antibacterial activity against clinical isolate Bacillus cereus at […] degC measured after 72 hr by microdilution method; format: functional; settings: not given; summary of the method: as §1

Row | SMILES | MBC [µM]
3 | COc1cc(Cc2nnc(Nc3ccc(Cl)cc3)s2)c(S(=O)(=O)N2CCCC2)cc1OC | 40.4 (≈ 20 µg/mL)

test system: Pseudomonas aeruginosa; experiment: Antibacterial activity against Pseudomonas aeruginosa ATCC 27853 at […] degC measured after 72 hr by microdilution method; format: functional; settings: ATCC 27853, 72 h; summary of the method: as §1

Row | SMILES | MBC [µM]
4 | COc1cc(Cc2nnc(Nc3ccc(Cl)cc3)s2)c(S(=O)(=O)N2CCCC2)cc1OC | 40.4 (≈ 20 µg/mL)

test system: Proteus mirabilis; experiment: Antibacterial activity against Proteus mirabilis at […] degC measured after 24 hr by microdilution method; format: functional; settings: not given; summary of the method: as §2

Row | MIC [µM] | SMILES
5 | 20.2 (≈ 10 µg/mL) | COc1cc(Cc2nnc(Nc3ccc(Cl)cc3)s2)c(S(=O)(=O)N2CCCC2)cc1OC

test system: Listeria monocytogenes; experiment: Antibacterial activity against Listeria monocytogenes NCTC 7973 at […] degC measured after 24 hr by microdilution method; format: functional; settings: NCTC 7973, 24 h; summary of the method: as §2

Row | MIC [µM] | SMILES
6 | 40.4 (≈ 20 µg/mL) | COc1cc(Cc2nnc(Nc3ccc(Cl)cc3)s2)c(S(=O)(=O)N2CCCC2)cc1OC

test system: Bacillus cereus; experiment: Antibacterial activity against clinical isolate Bacillus cereus at […] degC measured after 24 hr by microdilution method; format: functional; settings: not given; summary of the method: as §2

Row | MIC [µM] | SMILES
7 | 20.2 (≈ 10 µg/mL) | COc1cc(Cc2nnc(Nc3ccc(Cl)cc3)s2)c(S(=O)(=O)N2CCCC2)cc1OC

test system: Staphylococcus aureus; experiment: Antibacterial activity against Staphylococcus aureus ATCC 6538 at […] degC measured after 24 hr by microdilution method; format: functional; settings: ATCC 6538, 24 h; summary of the method: as §2

Row | MIC [µM] | SMILES
8 | 20.2 (≈ 10 µg/mL) | COc1cc(Cc2nnc(Nc3ccc(Cl)cc3)s2)c(S(=O)(=O)N2CCCC2)cc1OC

test system: Aspergillus fumigatus; experiment: Antifungal activity against plant isolate Aspergillus fumigatus at 28 degC measured after 72 hr by microdilution method; format: functional; settings: not given
Summary of the method: (§3)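 Fungi were kept on malt agar at 4 °C. Spores were washed off with sterile 0.85% saline containing 0.1% Tween 80 and adjusted to about 1.0×10⁵ per well. Compounds were dissolved in DMSO (1 mg/ml stock) and serially diluted in malt broth with inoculum in 96-well plates, 72 h at 28 °C, for MIC. MFC came from subculture into fresh broth for a further 72 h at 28 °C.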

Row | SMILES | MFC [µM] | MIC [µM]
9 | COc1cc(Cc2nnc(Nc3ccc(Cl)cc3)s2)c(S(=O)(=O)N2CCCC2)cc1OC | 40.4 (≈ 20 µg/mL) | 20.2 (≈ 10 µg/mL)

test system: Fulvia fulva; experiment: Antifungal activity against Passalora fulva TK5318 at 28 degC measured after 72 hr by microdilution method; format: functional; settings: TK5318, 72 h; summary of the method: as §3

Row | MIC [µM] | SMILES | MFC [µM]
10 | 10.1 (≈ 5 µg/mL) | COc1cc(Cc2nnc(Nc3ccc(Cl)cc3)s2)c(S(=O)(=O)N2CCCC2)cc1OC | 20.2 (≈ 10 µg/mL)

test system: Salmonella typhimurium; experiment: Antibacterial activity against Salmonella enterica subsp. enterica serovar Typhimurium ATCC 13311 at […] degC measured after 24 hr by microdilution method; format: functional; settings: ATCC 13311, 24 h; summary of the method: as §2

Row | MIC [µM] | SMILES
11 | 10.1 (≈ 5 µg/mL) | COc1cc(Cc2nnc(Nc3ccc(Cl)cc3)s2)c(S(=O)(=O)N2CCCC2)cc1OC

test system: Micrococcus flavus; experiment: Antibacterial activity against Micrococcus flavus ATCC 10240 at […] degC measured after 72 hr by microdilution method; format: functional; settings: ATCC 10240, 72 h; summary of the method: as §1

Row | SMILES | MBC [µM]
12 | COc1cc(Cc2nnc(Nc3ccc(Cl)cc3)s2)c(S(=O)(=O)N2CCCC2)cc1OC | 40.4 (≈ 20 µg/mL)

test system: Proteus mirabilis; experiment: Antibacterial activity against Proteus mirabilis at […] degC measured after 72 hr by microdilution method; format: functional; settings: not given; summary of the method: as §1

Row | SMILES | MBC [µM]
13 | COc1cc(Cc2nnc(Nc3ccc(Cl)cc3)s2)c(S(=O)(=O)N2CCCC2)cc1OC | 40.4 (≈ 20 µg/mL)

test system: Pseudomonas aeruginosa; experiment: Antibacterial activity against Pseudomonas aeruginosa ATCC 27853 at […] degC measured after 24 hr by microdilution method; format: functional; settings: ATCC 27853, 24 h; summary of the method: as §2

Row | MIC [µM] | SMILES
14 | 20.2 (≈ 10 µg/mL) | COc1cc(Cc2nnc(Nc3ccc(Cl)cc3)s2)c(S(=O)(=O)N2CCCC2)cc1OC

test system: Aspergillus versicolor; experiment: Antifungal activity against Aspergillus versicolor ATCC 11730 at 28 degC measured after 72 hr by microdilution method; format: functional; settings: ATCC 11730, 72 h; summary of the method: as §3

Row | MIC [µM] | SMILES | MFC [µM]
15 | 20.2 (≈ 10 µg/mL) | COc1cc(Cc2nnc(Nc3ccc(Cl)cc3)s2)c(S(=O)(=O)N2CCCC2)cc1OC | 40.4 (≈ 20 µg/mL)

test system: Escherichia coli; experiment: Antibacterial activity against Escherichia coli ATCC 35210 at […] degC measured after 24 hr by microdilution method; format: functional; settings: ATCC 35210, 24 h; summary of the method: as §2

Row | MIC [µM] | SMILES
16 | 15.2 (≈ 7.52 µg/mL) | COc1cc(Cc2nnc(Nc3ccc(Cl)cc3)s2)c(S(=O)(=O)N2CCCC2)cc1OC

test system: Penicillium ochrochloron; experiment: Antifungal activity against Penicillium ochrochloron ATCC 9112 at 28 degC measured after 72 hr by microdilution method; format: functional; settings: ATCC 9112, 72 h; summary of the method: as §3

Row | MIC [µM] | SMILES | MFC [µM]
17 | 20.2 (≈ 10 µg/mL) | COc1cc(Cc2nnc(Nc3ccc(Cl)cc3)s2)c(S(=O)(=O)N2CCCC2)cc1OC | 40.4 (≈ 20 µg/mL)

test system: Salmonella typhimurium; experiment: Antibacterial activity against Salmonella enterica subsp. enterica serovar TyphimuriumATCC 13311 at […] degC measured after 72 hr by microdilution method; format: functional, Salmonella enterica subsp. enterica serovar Typhimurium; settings: ATCC 13311, 72 h; summary of the method: as §1

Row | SMILES | MBC [µM]
18 | COc1cc(Cc2nnc(Nc3ccc(Cl)cc3)s2)c(S(=O)(=O)N2CCCC2)cc1OC | 20.2 (≈ 10 µg/mL)

test system: Aspergillus niger; experiment: Antifungal activity against Aspergillus niger ATCC 6275 at 28 degC measured after 72 hr by microdilution method; format: functional; settings: ATCC 6275, 72 h; summary of the method: as §3

Row | MIC [µM] | SMILES | MFC [µM]
19 | 20.2 (≈ 10 µg/mL) | COc1cc(Cc2nnc(Nc3ccc(Cl)cc3)s2)c(S(=O)(=O)N2CCCC2)cc1OC | 40.4 (≈ 20 µg/mL)

test system: Talaromyces funiculosus; experiment: Antifungal activity against Talaromyces funiculosus ATCC 36839 at 28 degC measured after 72 hr by microdilution method; format: functional; settings: ATCC 36839, 72 h; summary of the method: as §3

Row | MIC [µM] | SMILES | MFC [µM]
20 | 10.1 (≈ 5 µg/mL) | COc1cc(Cc2nnc(Nc3ccc(Cl)cc3)s2)c(S(=O)(=O)N2CCCC2)cc1OC | 20.2 (≈ 10 µg/mL)

test system: Trichoderma viride; experiment: Antifungal activity against Hypocrea rufa IAM 5061 at 28 degC measured after 72 hr by microdilution method; format: functional; settings: IAM 5061, 72 h; summary of the method: as §3

Row | MIC [µM] | SMILES | MFC [µM]
21 | 10.1 (≈ 5 µg/mL) | COc1cc(Cc2nnc(Nc3ccc(Cl)cc3)s2)c(S(=O)(=O)N2CCCC2)cc1OC | 20.2 (≈ 10 µg/mL)

test system: Staphylococcus aureus; experiment: Antibacterial activity against Staphylococcus aureus ATCC 6538 at […] degC measured after 72 hr by microdilution method; format: functional; settings: ATCC 6538, 72 h; summary of the method: as §1

Row | SMILES | MBC [µM]
22 | COc1cc(Cc2nnc(Nc3ccc(Cl)cc3)s2)c(S(=O)(=O)N2CCCC2)cc1OC | 40.4 (≈ 20 µg/mL)

test system: Aspergillus flavus; experiment: Antifungal activity against Aspergillus flavus ATCC 9643 at 28 degC measured after 72 hr by microdilution method; format: functional; settings: ATCC 9643, 72 h; summary of the method: as §3

Row | MIC [µM] | SMILES | MFC [µM]
23 | 20.2 (≈ 10 µg/mL) | COc1cc(Cc2nnc(Nc3ccc(Cl)cc3)s2)c(S(=O)(=O)N2CCCC2)cc1OC | 40.4 (≈ 20 µg/mL)

test system: Listeria monocytogenes; experiment: Antibacterial activity against Listeria monocytogenes NCTC 7973 at […] degC measured after 72 hr by microdilution method; format: functional; settings: NCTC 7973, 72 h; summary of the method: as §1

Row | SMILES | MBC [µM]
24 | COc1cc(Cc2nnc(Nc3ccc(Cl)cc3)s2)c(S(=O)(=O)N2CCCC2)cc1OC | 40.4 (≈ 20 µg/mL)

From ChEMBL document CHEMBL3045677, “Sulfonamide-1,2,4-thiadiazole derivatives as antifungal and antibacterial agents: synthesis, biological evaluation, lipophilicity, and conformational studies” (2010)
